Conditions in all cases: Homo sapiens
The nature of assay [1]: Inhibition of RyR2 R4496C mutant-mediated store overload-induced calcium release in HEK293 cells assessed as reduction in amplitude of spontaneous calcium oscillations by fura-2 AM dye based fluorescence assay. It is filed as cell-based. Summed up:
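Single-cell fura-2 ratio traces were recorded in R4496C RyR2-expressing HEK293 cells. Cells were perfused continuously with increasing concentrations (0, 3, 10, 30 µM) without pre-incubation. The amplitude of spontaneous Ca²⁺ oscillations was compared before and after each addition.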

The test system of assay [2] is HEK293. Put plainly: Inhibition of RyR2 R4496C mutant in HEK293 cells assessed as inhibition of store overload-induced calcium release at 10 uM by fura-2 AM dye based fluorescence assay. In kind it is cell-based. Summed up:
(§1)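 HEK293 cells expressing RyR2 R4496C, loaded with fura-2 AM, were followed by single-cell Ca²⁺ imaging. Cells were perfused continuously with rising drug levels (0, 3, 10, 30 µM) without pre-incubation. Read-out was the percentage of cells showing spontaneous Ca²⁺ oscillations at each concentration.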

For assay [3], the system named is HEK293. Put plainly: Inhibition of RyR2 R4496C mutant in HEK293 cells assessed as inhibition of store overload-induced calcium release at 30 uM by fura-2 AM dye based fluorescence assay. It is filed as cell-based. Summed up:
as §1

Assay [4] relates to HEK293. Put plainly: Induction of cytosolic calcium level in HEK293 cells expressing RyR2 R4496C mutant at 30 uM by fura-2 AM dye based fluorescence assay. It is filed as functional, cell-based. Summed up: (§2)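 Fura-2 ratio imaging of single HEK293 cells expressing mutant RyR2 (R4496C), perfused with compound up to 30 µM without pre-incubation. Cytosolic Ca²⁺ level was monitored, and caffeine, a RyR2 agonist, was then added to trigger Ca²⁺ release. Amplitude of the caffeine-induced release was read from the traces.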

In assay [5] the test system is HEK293. Put plainly: Inhibition of RyR2 R4496C mutant in HEK293 cells assessed as reduction of caffeine-induced calcium release at 30 uM by fura-2 AM dye based fluorescence assay. It is filed as cell-based. Summed up: as §2

The source made the active and inactive calls. The calls are words filed in the database; no cut-off is given here.

By IC50 is commonly meant the concentration needed to halve the response being measured. For orientation: inhibition means the change of the read-out against control, counted positive when it falls.

Regarding `COc1ccc(O)cc1OCCNCC(O)COc1cccc2[nH]c3ccccc3c12` (stereo not given), in assay [1], the IC50 was 19.4 µM. For the same compound, the inhibition in the assay on HEK293 [2] was 10%; with HEK293 [3], 80%. The result in the assay on HEK293 [4] was inactive. The inhibition entry with HEK293 [5] is “inactive”.

In the case of `COc1cc(O)ccc1OCCNCC(O)COc1cccc2[nH]c3ccccc3c12` (stereo not given), in assay [1], the 50% inhibitory concentration (IC50) is 10.4 µM. Moreover, the inhibition in the assay on HEK293 [2] worked out at 10%. In addition, the inhibition result in the assay on HEK293 [3] was “Active”. Moreover, the result with HEK293 [4] was inactive. In the assay on HEK293 [5], the inhibition result was “inactive”.

With `COc1ccccc1OCCNCC(O)COc1c(O)ccc2[nH]c3ccccc3c12` (stereo not given), the IC50 in assay [1] was determined as 9.4 µM. In addition, the inhibition with HEK293 [2] turned out to be 70%. Besides, the inhibition entry in the assay on HEK293 [3] and in the assay with HEK293 [5] was “Active” in each case. Moreover, the result in the assay on HEK293 [4] was Active.

The record behind these values is ChEMBL document CHEMBL3739269, “Suppression of store overload-induced calcium release by hydroxylated metabolites of carvedilol” (Bioorg Med Chem Lett, 2016).
